# Screening data (PubChem BioAssay)
# The list is not random: actives were taken first. Their share in the collection is about 3.1%.
# OX1R antag-1 – human HCRTR1 antagonism | O43613 | CHO/OX1R cells, Fluo-8 calcium fluorescence, orexin A | inhibition, % at 5 µM | 330,000 tested, 0.43% active;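 active means inhibition above its plate's threshold, mean inhibition of all tested compounds on the plate plus 3 SD, cut at about 37% in these data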;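 further: 0% = orexin A challenge wells and 100% = SB-334867-A antagonist wells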
# Target sequence (O43613 whole entry, looked up): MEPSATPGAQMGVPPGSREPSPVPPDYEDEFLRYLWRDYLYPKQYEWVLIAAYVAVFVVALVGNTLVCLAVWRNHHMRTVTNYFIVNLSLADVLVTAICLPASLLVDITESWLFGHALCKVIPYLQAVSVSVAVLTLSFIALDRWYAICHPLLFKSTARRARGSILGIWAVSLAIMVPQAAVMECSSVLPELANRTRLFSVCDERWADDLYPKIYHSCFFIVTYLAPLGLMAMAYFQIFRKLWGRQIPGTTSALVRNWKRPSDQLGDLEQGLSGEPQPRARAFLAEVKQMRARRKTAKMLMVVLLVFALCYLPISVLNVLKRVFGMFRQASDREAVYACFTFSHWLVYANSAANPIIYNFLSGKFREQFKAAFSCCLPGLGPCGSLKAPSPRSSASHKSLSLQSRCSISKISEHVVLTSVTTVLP
# GalR3 antagonist – blocks the human galanin receptor 3; HEK293 GalR3-CNG cAMP membrane potential fluorescence; galR3 body fused to GalR1 C-terminus; 360,000 tested, 0.44% active; inhibition, % at 3 µM;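 active means inhibition above the screen-wide average plus 3 SD, cut at about 13% in these data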;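 further: forskolin and galanin both at EC90 stimulate the cells; cAMP rise reported by CNG channel membrane potential dye signal; 0% = forskolin plus galanin with DMSO and 100% = forskolin alone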
# OX1R antag-2 – antagonists of human orexin 1 receptor (OX1R); O43613; OX1R-expressing cells, FRET antagonist read-out; inhibition, % at 6.6 µM; 330,000 tested, 1.8% active; in the data active means inhibition mostly above about 38%, no sharp cut-off; inactive means mostly below about 40%;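 further: 0% = agonist challenge alone and 100% = reference antagonist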
# GPR7 antag – human neuropeptides B/W receptor 1 antagonism; AID 1861; GPR7-expressing cells, fluorescence antagonist assay; inhibition, % at 4.4 µM; 290,000 tested, 1.1% active; P48145; in the data active means inhibition above about 16%, passing the limit was not always enough;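 further: cells stimulated with the agonist NPW; 0% = agonist with vehicle and 100% = vehicle without agonist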
# CHO parental Ca – counter-screen for OX1R antagonists: effect in parental CHO cells; AID 463079; 330,000 tested, 0.63% active; parental CHO-K1, ATP-induced calcium, Fluo-8 fluorescence; inhibition, % at 5.6 µM;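 active means inhibition above that plate's mean sample inhibition plus 3 SD, cut at about 26% in these data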;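 further: 0% = ATP-challenged DMSO wells and 100% = DMSO wells without ATP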
#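 Material: parental CHO cells / Compound: single nominal dose of 5.6 µM per compound / Signal: Fluo-8 fluorescence / Replicates: singlicate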
# GPR7 antag cf – confirmation of human GPR7 antagonists; inhibition, % at 4.4 µM; 2,400 tested, 52% active; shares compounds with GPR7 antag; GPR7-expressing cells, calcium fluorescence antagonist mode; in the data active means inhibition above about 24%;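 further: stimulated with the GPR7 agonist NPW; 0% = agonist plus vehicle and 100% = vehicle alone without agonist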
# MCHR1 antag – counter-screen for GPR7 antagonists: antagonists of human MCHR1; shares compounds with GPR7 antag; MCHR1-expressing cells, fluorescence antagonist assay; inhibition, % at 4.4 µM; 2,400 tested, 62% active; in the data active means inhibition above about 22%;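 further: 0% = vehicle with agonist and 100% = vehicle without agonist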
# Numbers without * were called inactive; / = no result given.
SMILES,OX1R antag-1,GalR3 antagonist,OX1R antag-2,GPR7 antag,CHO parental Ca,GPR7 antag cf,MCHR1 antag
Cc1cc(C)c2oc(C(=O)N(Cc3ccccc3)c3ccccn3)cc(=O)c2c1,-14,-1,21,26*,-27,-9,16
O=C(NCc1cccc(Cl)c1)C1CCC(=O)N(CCCN2CCCC2=O)C1 (stereo unspecified),-8,-2,5,-13,-1,/,/
O=C(Nc1ccc(Cl)cc1)Nc1nc(-c2sccc2Br)cs1,6,0,26,-1,20,/,/
Cc1cccc(Cn2c(C)nc3ccc([N+](=O)[O-])cc3c2=O)c1,-22,-10,36,45*,1,36*,43*
COc1cc(C2C(Oc3ccccc3C)C(=O)N2Cc2ccc(F)cc2)cc(OC)c1OC (stereo unspecified),-21,-3,39,23*,-26,16,23*
O=C(NCc1ccncc1)C(=O)NCC1OCCN1S(=O)(=O)c1ccc(F)cc1 (stereo unspecified),-20,-1,46,-13,-5,/,/
COC(=O)[C@]12C[C@H](CC(=O)NCc3cccs3)C(=O)N(Cc3ccccc3)C1=C[C@H](C(C)C)O[C@@H]2C1CC1,/,-9,/,/,/,/,/
COCCCNCCCOc1ccc(Cl)cc1C(C)(C)C,-16,-6,17,22*,-18,26*,33*
O=c1c(Cl)c(Cl)cnn1Cc1nnc(-c2ccccc2Br)o1,/,9,/,88*,/,89*,105*
NC(=O)c1ccsc1NC(=O)COC(=O)Cc1cccc2ccccc12,75*,104*,39,28*,59*,54*,78*
CN(Cc1ccc(C(C)(C)C)cc1)C(=O)Cc1ccc(S(=O)(=O)N2CCOCC2)s1,2,-5,11,/,-22,/,/
CC(=O)Nc1ccc(Br)c2ccccc12,-16,-1,8,-8,-7,/,/
Cc1ccc2c(cnn2C(=O)CCCC(=O)NC(C)c2ccccc2)c1 (stereo unspecified),-30,/,0,-3,-24,/,/
COC(=O)CSc1nnc(-c2ccc(S(=O)(=O)NCc3cccs3)cc2)o1,6,-12,0,22*,-1,58*,38*
CS(=O)(=O)N1CCc2cc(-c3csc(NC(=O)Cc4cccs4)n3)ccc21,0,-8,17,39*,1,69*,83*
COc1ccc(/C=C2/CC/C(=C\c3ccc(OC)c(OC)c3OC)C2=O)c(OC)c1OC,-27,-9,15,23*,-15,-1,67*
CCOC(=O)C1CCN(C(=O)c2cccc(S(=O)(=O)N3c4ccccc4CC3C)c2)CC1 (stereo unspecified),-12,-10,3,/,-19,/,/
COc1ccc(C(=O)C2CCCN(C(=O)c3c4c(nn3C)CCCC4)C2)cc1F (stereo unspecified),-10,-3,21,8,-21,/,/
O=S(=O)(/N=C(/c1ccccc1)N1CCCCCC1)c1ccccc1,-21,-2,22,33*,-6,1,-1
Cc1cc(S(=O)(=O)NC(=O)[C@H]2O[C@@H](n3ccc(=O)[nH]c3=O)[C@H](O)[C@@H]2O)ccc1Br,/,-7,/,/,/,/,/
Cc1csc(NC(=O)CSc2nnc(Cc3cccn3C)n2CCc2ccccc2)n1,-14,1,16,28*,-25,16,16
Cc1cccc(CS(=O)(=O)c2cn(CC(=O)N3CCOCC3)c3ccccc23)c1,-11,-5,10,-7,-14,/,/
Cc1ccc(N2C(=O)C3C4C=CC(CNC(=S)Nc5ccc(Cl)cc5)(O4)C3C2=O)cc1 (stereo unspecified),-18,-2,20,21*,-7,29*,19
NNC(=O)c1[nH]c(-c2ccccc2)cc1-c1ccccc1,-31,-8,-1,-1,-10,/,/
O=C(c1ccc2c(c1)OCO2)N(Cc1cccs1)C1(C(=O)NC2CCCCC2)CCCCC1,-32,-10,14,31*,-1,40*,59*
CC(C)C[C@H](NC(=O)N1CCn2c1nc1ccccc12)C(=O)N1CCCCC1,-23,0,8,-14,-17,/,/
CC(=O)c1cccc(NC(=S)NC(=O)Cc2ccc(Cl)cc2)c1,10,-5,-6,36*,-2,55*,35*
CCCc1cc(C(=O)Nc2ccc(F)c(Cl)c2)no1,-1,-11,33,29*,7,33*,30*
COc1cccc(NC(=O)c2nc(S(C)(=O)=O)ncc2Cl)c1,-8,8,39,33*,8,42*,33*
